Among the data in ChEMBL document CHEMBL3259739, “Synthesis and structure-activity relationship of trisubstituted thiazoles as Cdc7 kinase inhibitors” (Eur J Med Chem, 2014) are residual activity, residual binding, % of control and IC50 values, retold here.

Bounds are passed on as bounds.

Experiment [1] has as its target Dual specificity protein kinase CLK4 (Homo sapiens) (UniProt Q9HAZ1). Briefly: Inhibition of CLK4 (unknown origin) at 1 uM relative to control; values are per cent of control.
The target in experiment [2] is Serine/threonine-protein kinase pim-1 (Homo sapiens, UniProt P11309). Briefly: Inhibition of PIM1 (unknown origin) at 1 uM relative to control. The following applies: values are per cent of control. An outline of the steps: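 The supplementary panel puts Pim1 in the KinomeSCAN competitive binding format; compounds at 1 µM in duplicate; percent […] control.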

Experiment [3] concerns the target Casein kinase I isoform delta (Homo sapiens, UniProt P48730). Briefly: Inhibition of CSNK1D (unknown origin) at 1 uM relative to control; values are per cent of control.
Experiment [4] has as its target Receptor-type tyrosine-protein kinase FLT3 (Homo sapiens) (UniProt P36888). Briefly: Inhibition of FLT3 (unknown origin) at 1 uM relative to control; values are per cent of control.
The target of experiment [5] is Tyrosine-protein kinase Lyn (Homo sapiens) (UniProt P07948). Briefly: Inhibition of LYN (unknown origin) at 1 uM relative to control; values are per cent of control.
Experiment [6] deals with Rho-associated protein kinase 2 (Homo sapiens) (UniProt O75116). Briefly: Inhibition of ROCK2 (unknown origin) at 1 uM relative to control. As to conditions: values are per cent of control. An outline of the steps:
(§1)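 KinomeSCAN competitive binding panel of 100 kinases; compounds tested at 1 µM in duplicate; read-out is percent […] control.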

Experiment [7] has as its target Non-receptor tyrosine-protein kinase TYK2 (Homo sapiens) (UniProt P29597). Briefly: Inhibition of JH1 catalytic domain of TYK2 (unknown origin) at 1 uM relative to control. As to conditions: values are per cent of control. An outline of the steps: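 Competitive binding panel (KinomeSCAN) of 100 kinases, with compound tested at 1 µM in duplicate. The read-out was percent inhibition relative to control.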

The target of experiment [8] is MAP kinase-interacting serine/threonine-protein kinase 1 (Homo sapiens) (UniProt Q9BUB5). Briefly: Inhibition of MKNK1 (unknown origin) at 1 uM relative to control; values are per cent of control.
The target in experiment [9] is Cyclin-dependent kinase 2/cyclin E1 (Homo sapiens, UniProt P24941). Briefly: Inhibition of CDK2/Cyclin-E (unknown origin) using maltose binding protein as substrate by HTRF assay. In kind it is protein-complex assay. (In general: Time-resolved FRET reads energy transfer from a long-lived donor to a nearby acceptor.)
Experiment [10] has as its target Tyrosine-protein kinase Fyn (Homo sapiens) (UniProt P06241). Briefly: Inhibition of FYN (unknown origin) at 1 uM relative to control; values are per cent of control.
In experiment [11] the target is Serine/threonine-protein kinase PLK1 (Homo sapiens) (UniProt P53350). Briefly: Inhibition of PLK1 (unknown origin) at 1 uM relative to control. As to conditions: values are per cent of control. An outline of the steps: as §1
In experiment [12] the target is Ephrin type-A receptor 4 (Homo sapiens) (UniProt P54764). Briefly: Inhibition of EPHA4 (unknown origin) at 1 uM relative to control; values are per cent of control.
The target in experiment [13] is Serine/threonine-protein kinase MARK1 (Homo sapiens) (UniProt Q9P0L2). Briefly: Inhibition of MARK1 (unknown origin) at 1 uM relative to control; values are per cent of control.
Experiment [14] concerns the target Receptor-interacting serine/threonine-protein kinase 2 (Homo sapiens) (UniProt O43353). Briefly: Inhibition of RIPK2 (unknown origin) at 1 uM relative to control. As to conditions: values are per cent of control. An outline of the steps:
as §1

For experiment [15], the target named is Dual specificity tyrosine-phosphorylation-regulated kinase 1B (Homo sapiens) (UniProt Q9Y463). Briefly: Inhibition of DYRK1B (unknown origin) at 1 uM relative to control; values are per cent of control.
Experiment [16] concerns the target Serine/threonine-protein kinase PAK 2 (Homo sapiens) (UniProt Q13177). Briefly: Inhibition of PAK2 (unknown origin) at 1 uM relative to control. As to conditions: values are per cent of control. An outline of the steps:
as §1

The target of experiment [17] is Mitogen-activated protein kinase kinase kinase kinase 4 (Homo sapiens) (UniProt O95819). Briefly: Inhibition of MAP4K4 (unknown origin) at 1 uM relative to control; values are per cent of control.
Experiment [18] has as its target ALK tyrosine kinase receptor (Homo sapiens) (UniProt Q9UM73). Briefly: Inhibition of ALK (unknown origin) at 1 uM relative to control; values are per cent of control.
In experiment [19] the target is Mitogen-activated protein kinase 10 (Homo sapiens) (UniProt P53779). Briefly: Inhibition of JNK3 (unknown origin) at 1 uM relative to control; values are per cent of control.
Experiment [20] addresses T1, Dual specificity mitogen-activated protein kinase kinase 3 (Homo sapiens) (UniProt P46734).
T1 sequence (whole entry): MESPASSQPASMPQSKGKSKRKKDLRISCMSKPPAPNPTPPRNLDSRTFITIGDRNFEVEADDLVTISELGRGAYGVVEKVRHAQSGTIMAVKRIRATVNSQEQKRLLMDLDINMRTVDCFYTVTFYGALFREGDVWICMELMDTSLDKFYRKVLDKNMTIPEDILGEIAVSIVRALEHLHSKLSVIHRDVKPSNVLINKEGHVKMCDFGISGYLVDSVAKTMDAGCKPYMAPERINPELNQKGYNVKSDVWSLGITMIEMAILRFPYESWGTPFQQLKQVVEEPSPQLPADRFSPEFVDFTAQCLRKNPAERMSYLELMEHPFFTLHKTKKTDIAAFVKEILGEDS
Briefly: Inhibition of MEK3 (unknown origin) at 1 uM relative to control; values are per cent of control.

In experiment [21] the target is Serine/threonine-protein kinase Nek4 (Homo sapiens) (UniProt P51957). Briefly: Inhibition of NEK4 (unknown origin) at 1 uM relative to control; values are per cent of control.
Experiment [22] has as its target T2, Aurora kinase A (Homo sapiens) (UniProt O14965).
T2 sequence (whole entry): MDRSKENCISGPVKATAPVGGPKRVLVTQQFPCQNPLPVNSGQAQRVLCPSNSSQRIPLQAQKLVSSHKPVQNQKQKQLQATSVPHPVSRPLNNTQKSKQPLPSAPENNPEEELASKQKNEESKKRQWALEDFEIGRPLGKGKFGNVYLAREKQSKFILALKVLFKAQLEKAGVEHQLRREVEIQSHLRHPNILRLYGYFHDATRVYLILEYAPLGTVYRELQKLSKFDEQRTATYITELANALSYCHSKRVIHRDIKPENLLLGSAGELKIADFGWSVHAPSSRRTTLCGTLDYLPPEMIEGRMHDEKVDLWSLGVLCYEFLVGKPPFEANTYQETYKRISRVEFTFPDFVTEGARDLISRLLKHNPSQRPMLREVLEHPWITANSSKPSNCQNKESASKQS
Briefly: Inhibition of AURKA (unknown origin) at 1 uM relative to control; values are per cent of control.

Chain of Dual specificity protein kinase CLK4 (Homo sapiens) (Q9HAZ1 whole entry, looked up): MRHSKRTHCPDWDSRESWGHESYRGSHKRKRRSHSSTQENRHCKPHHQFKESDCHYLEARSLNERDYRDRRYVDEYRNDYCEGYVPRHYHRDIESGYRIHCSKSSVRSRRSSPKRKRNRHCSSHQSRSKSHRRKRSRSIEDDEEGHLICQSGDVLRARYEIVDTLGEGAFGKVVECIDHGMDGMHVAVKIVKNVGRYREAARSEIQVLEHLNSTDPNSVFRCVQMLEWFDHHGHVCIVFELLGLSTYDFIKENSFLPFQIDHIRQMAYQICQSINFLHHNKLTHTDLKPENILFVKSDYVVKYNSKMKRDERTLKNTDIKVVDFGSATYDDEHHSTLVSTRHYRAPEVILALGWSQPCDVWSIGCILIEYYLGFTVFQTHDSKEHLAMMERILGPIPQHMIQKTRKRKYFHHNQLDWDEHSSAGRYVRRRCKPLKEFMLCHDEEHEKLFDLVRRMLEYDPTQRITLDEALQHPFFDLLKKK
Chain of Casein kinase I isoform delta (P48730 whole entry, looked up, canonical isoform): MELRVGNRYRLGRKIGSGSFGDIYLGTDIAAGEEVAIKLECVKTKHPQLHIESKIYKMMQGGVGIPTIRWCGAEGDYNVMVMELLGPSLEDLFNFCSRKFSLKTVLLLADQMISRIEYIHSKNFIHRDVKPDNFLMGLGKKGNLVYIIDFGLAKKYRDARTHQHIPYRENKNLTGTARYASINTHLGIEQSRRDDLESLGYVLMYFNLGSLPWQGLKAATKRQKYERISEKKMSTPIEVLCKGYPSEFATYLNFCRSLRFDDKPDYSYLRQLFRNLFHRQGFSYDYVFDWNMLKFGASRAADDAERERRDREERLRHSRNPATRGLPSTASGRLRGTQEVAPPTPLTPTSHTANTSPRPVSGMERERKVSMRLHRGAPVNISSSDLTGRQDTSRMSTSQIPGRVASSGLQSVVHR
Chain of Ephrin type-A receptor 4 (Homo sapiens) (P54764 whole entry): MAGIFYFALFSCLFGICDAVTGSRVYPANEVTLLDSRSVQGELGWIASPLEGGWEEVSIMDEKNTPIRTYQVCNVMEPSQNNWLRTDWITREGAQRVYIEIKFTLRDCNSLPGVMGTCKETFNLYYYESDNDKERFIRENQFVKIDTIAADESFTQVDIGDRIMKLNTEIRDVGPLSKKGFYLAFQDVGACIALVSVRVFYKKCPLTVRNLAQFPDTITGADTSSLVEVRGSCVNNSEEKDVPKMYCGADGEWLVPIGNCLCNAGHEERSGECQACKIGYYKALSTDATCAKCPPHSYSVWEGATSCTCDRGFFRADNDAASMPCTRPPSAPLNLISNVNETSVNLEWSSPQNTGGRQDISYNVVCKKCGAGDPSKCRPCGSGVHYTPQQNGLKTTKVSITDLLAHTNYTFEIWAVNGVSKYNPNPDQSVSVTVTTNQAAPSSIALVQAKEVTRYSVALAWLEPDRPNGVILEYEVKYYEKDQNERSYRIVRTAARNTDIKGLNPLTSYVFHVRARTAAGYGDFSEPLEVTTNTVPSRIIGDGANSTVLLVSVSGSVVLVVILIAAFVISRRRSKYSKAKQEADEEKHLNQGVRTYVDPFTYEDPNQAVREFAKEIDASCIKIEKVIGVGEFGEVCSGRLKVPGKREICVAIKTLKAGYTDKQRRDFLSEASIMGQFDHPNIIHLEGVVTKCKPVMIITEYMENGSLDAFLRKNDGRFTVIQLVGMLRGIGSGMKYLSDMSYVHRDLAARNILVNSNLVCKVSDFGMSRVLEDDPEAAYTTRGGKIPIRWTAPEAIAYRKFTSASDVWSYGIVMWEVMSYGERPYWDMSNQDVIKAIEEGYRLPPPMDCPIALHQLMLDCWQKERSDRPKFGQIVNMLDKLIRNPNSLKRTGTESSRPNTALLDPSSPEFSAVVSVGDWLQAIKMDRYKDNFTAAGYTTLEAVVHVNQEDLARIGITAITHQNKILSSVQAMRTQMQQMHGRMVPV
Chain of Dual specificity tyrosine-phosphorylation-regulated kinase 1B (Homo sapiens) (Q9Y463 whole entry, looked up): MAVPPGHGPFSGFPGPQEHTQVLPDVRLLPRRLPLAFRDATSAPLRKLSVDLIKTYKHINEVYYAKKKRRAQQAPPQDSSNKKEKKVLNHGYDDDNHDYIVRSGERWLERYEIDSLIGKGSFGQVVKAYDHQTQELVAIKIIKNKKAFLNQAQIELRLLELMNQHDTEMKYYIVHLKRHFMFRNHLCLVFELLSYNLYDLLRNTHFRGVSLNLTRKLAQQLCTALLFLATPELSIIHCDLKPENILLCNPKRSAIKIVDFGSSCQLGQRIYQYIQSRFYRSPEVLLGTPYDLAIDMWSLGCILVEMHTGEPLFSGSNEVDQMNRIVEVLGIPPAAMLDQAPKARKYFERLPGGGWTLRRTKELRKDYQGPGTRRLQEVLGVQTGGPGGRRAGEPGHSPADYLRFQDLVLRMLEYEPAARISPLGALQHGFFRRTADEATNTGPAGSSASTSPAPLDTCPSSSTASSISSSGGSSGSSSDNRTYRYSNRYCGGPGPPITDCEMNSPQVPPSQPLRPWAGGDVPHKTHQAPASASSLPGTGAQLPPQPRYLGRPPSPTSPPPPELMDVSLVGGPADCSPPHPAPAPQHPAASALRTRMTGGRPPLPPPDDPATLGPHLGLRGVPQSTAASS
Chain of Non-receptor tyrosine-protein kinase TYK2 (Homo sapiens) (P29597 whole entry, the tested form may be a part): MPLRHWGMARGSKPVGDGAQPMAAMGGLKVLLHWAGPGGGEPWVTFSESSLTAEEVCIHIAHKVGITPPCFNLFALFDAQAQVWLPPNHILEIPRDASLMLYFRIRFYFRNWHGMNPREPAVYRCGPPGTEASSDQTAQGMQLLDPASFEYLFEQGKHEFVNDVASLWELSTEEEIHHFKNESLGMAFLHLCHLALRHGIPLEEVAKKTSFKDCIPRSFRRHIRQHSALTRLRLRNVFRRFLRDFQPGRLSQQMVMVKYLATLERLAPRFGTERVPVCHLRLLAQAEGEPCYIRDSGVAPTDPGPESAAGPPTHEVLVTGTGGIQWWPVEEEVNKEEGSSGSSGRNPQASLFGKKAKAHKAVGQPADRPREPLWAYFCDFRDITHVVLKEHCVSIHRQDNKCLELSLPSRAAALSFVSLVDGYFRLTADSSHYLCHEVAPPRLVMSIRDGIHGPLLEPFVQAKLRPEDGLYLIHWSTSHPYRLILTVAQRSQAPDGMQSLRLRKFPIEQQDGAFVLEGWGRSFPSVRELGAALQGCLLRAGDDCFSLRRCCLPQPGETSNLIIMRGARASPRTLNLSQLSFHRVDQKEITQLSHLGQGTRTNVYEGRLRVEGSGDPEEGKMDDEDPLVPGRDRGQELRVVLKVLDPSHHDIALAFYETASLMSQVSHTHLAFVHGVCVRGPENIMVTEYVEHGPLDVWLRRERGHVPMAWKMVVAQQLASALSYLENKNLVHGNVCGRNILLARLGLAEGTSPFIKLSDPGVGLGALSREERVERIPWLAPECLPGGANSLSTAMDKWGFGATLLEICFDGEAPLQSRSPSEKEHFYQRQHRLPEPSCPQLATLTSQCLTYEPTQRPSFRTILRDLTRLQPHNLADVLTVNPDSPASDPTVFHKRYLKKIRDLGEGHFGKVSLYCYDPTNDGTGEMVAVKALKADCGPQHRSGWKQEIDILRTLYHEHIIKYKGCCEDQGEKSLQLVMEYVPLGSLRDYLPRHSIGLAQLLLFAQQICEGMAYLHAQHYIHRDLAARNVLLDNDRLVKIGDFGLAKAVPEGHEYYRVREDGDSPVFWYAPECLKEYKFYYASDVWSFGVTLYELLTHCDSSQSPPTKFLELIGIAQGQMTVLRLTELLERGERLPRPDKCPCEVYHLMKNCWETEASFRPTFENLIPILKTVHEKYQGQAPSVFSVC
Chain of Rho-associated protein kinase 2 (Homo sapiens) (O75116 whole entry, looked up): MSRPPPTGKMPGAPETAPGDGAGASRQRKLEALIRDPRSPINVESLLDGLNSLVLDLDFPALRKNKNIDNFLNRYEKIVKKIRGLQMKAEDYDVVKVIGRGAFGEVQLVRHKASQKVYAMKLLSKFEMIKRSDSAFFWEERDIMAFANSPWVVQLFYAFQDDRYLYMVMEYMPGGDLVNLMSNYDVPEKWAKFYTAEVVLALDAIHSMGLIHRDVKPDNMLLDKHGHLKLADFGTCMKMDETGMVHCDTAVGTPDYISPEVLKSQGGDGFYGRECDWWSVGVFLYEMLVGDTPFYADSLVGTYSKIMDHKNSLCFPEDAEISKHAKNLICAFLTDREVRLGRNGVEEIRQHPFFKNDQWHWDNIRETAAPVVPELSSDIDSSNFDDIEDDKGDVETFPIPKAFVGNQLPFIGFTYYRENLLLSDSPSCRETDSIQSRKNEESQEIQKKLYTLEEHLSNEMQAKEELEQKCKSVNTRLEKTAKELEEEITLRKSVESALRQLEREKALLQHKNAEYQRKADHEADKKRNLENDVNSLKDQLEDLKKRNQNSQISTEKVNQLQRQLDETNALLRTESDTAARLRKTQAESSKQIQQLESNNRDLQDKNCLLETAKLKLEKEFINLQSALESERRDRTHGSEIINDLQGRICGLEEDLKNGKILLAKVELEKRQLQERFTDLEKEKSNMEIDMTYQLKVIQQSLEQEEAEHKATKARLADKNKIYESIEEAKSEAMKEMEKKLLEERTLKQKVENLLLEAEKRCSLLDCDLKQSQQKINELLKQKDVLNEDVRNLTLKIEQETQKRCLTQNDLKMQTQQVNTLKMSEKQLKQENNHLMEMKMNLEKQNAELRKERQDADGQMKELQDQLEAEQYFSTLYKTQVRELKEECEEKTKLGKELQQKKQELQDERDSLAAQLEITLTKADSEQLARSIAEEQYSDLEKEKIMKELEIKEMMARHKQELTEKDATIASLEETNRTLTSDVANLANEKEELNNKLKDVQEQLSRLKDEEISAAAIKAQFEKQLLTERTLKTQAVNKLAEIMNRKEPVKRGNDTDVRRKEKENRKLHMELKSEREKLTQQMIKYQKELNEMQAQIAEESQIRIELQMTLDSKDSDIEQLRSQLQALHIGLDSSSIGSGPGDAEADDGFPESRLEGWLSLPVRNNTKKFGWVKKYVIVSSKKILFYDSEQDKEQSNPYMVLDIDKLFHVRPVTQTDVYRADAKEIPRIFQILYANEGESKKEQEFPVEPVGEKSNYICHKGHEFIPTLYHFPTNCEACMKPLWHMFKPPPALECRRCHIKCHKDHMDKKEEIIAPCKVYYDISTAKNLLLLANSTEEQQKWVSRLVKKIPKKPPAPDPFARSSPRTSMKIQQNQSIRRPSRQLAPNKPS

Turning to `CCOC(=O)c1sc(-c2ccncc2)nc1O`, the residual activity was found to be 92% in experiment [1]; 90% in experiment [3]; 87% in experiment [4]; 80% in experiment [5]; 100% in experiment [8]; 100% in [10]. Besides, the residual activity in experiment [12] worked out at 58%; in [13] it was 100%; in experiment [15], 86%; in experiment [17], 80%; in experiment [18], 86%; in experiment [19], 93%. Further, the residual activity in experiment [20], in experiment [21] and in [22] was 100% in each case. Also, the residual binding, % of control was 75% in experiment [2]; 92% in [6]; 100% in experiment [7]; 100% in experiment [11]; 99% in experiment [14]; 99% in [16]. The IC50 (as a rule, the concentration that inhibits the measured activity by half) in experiment [9] is greater than 125 µM.
With `NC(=O)c1sc(-c2ccnc(N)n2)nc1-c1ccc(Cl)cc1Cl`, the residual activity in experiment [1] was 0%; in experiment [3], 0.7%; in experiment [4], 66%; in [5], 81%; in experiment [8], 84%; in experiment [10] it was 76%. Further, the residual activity in [12] turned out to be 72%; in [13], 100%; in experiment [15], 0.4%; in experiment [17], 72%; in [18] it was 100%; in experiment [19] it was 83%. Also, the results for the residual activity in [20], in [21] and in experiment [22] were 25%, 93% and 77%, respectively. The residual binding, % of control in experiment [2] stood at 83%; in [6], 34%; in experiment [7], 100%; in experiment [11] it was 100%; in experiment [14], 82%; in [16] it was 100%. For the same compound, in experiment [9], the half-maximal inhibitory concentration (IC50) came out at 1.82 µM.
Regarding `COc1ccc(-c2nc(-c3ccnc(N)n3)sc2C(N)=O)c(Cl)c1`, the residual activity in experiment [1] amounted to 0%; in experiment [3], 0.6%; in experiment [4] it was 100%; in [5] it was 88%; in [8], 55%; in experiment [10], 87%. Moreover, the residual activity in experiment [12] came to 100%; in experiment [13], 100%; in experiment [15], 0.3%; in [17] it was 89%; in experiment [18], 63%; in [19] it was 46%. The residual activity came out at 35% in [20], 76% in experiment [21] and 55% in experiment [22]. For the same compound, the residual binding, % of control in experiment [2] was 99%; in experiment [6] it was 27%; in experiment [7], 94%; in [11], 88%; in [14], 96%; in experiment [16], 89%. For the same compound, in [9], the IC50 came to 10.6 µM.
